The species named for experiment [1] is Mus musculus. Kind of experiment: compound was evaluated for agonist activity in smooth muscle preparation of mouse vas deferens (MVD) at 1 uM concentration. The conditions noted are these: Muscle tissue. The class given is functional. Summed up:
(§1)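 Ligand at 1 µM tested directly on guinea pig ileum longitudinal muscle or mouse vas deferens; percent inhibition of the preparation recorded. Mean ± SEM of 3 experiments.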

The nature of experiment [2]: Prewash IC50 ratio obtained by dividing the IC50 of the DADLE in presence of the antagonist by the IC50 of the agonist alone in the same tissue preparation against delta receptor in mouse vas deferens. The class given is functional. Summed up: (§2)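 Guinea pig ileum longitudinal muscle (morphine, ethylketazocine) or mouse vas deferens (DADLE). Tissue was exposed to antagonist at 100 nM, or 1 nM for one isomer, for 30 min before agonist concentration-response. Prewash ratio is agonist IC50 with antagonist over IC50 alone in the same tissue. Where the shift was significant, tissue was washed extensively and IC50 redetermined; postwash ratio is over control IC50. Mean ± SEM.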

Experiment [3] in a line: Post wash IC50 ratio obtained by dividing the IC50 of the DADLE in presence of the antagonist by the IC50 of the agonist alone in the same tissue preparation against delta receptor in mouse vas deferens. The class given is functional. Summed up:
as §2

For experiment [4], the target named is Mu-type opioid receptor (UniProt P35372). Kind of experiment: Prewash IC50 ratio obtained by dividing the IC50 of the morphine in presence of the antagonist by the IC50 of the agonist alone in the same tissue preparation against opioid receptor mu in guinea pig ileum. The class given is functional, tissue-based. The gist of the method: as §2
Experiment [5] concerns Mus musculus. As to the kind of experiment: Compound was tested for antagonistic activity of opioid agonist induced antinociception by using DSLET as agonist, administered icv in mice. The class given is functional. The gist of the method: (§3)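 Mice received isothiocyanate 10 nmol icv 24 h before testing. Agonist ED50 was then found in the abdominal stretch assay: DPDPE and DSLET given icv, morphine and U50488 given sc. Result is the ED50 ratio, treated over untreated control mice, with significance testing.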

A further experiment is filed under the species Cavia porcellus. Kind of experiment: compound was evaluated for agonist activity in smooth muscle preparation of guinea pig ileum (GPI) at 1 uM concentration. The class given is functional. The conditions noted are these: Muscle tissue. The gist of the method:
as §1

In experiment [6] the target is Kappa-type opioid receptor (UniProt P41145). As to the kind of experiment: Prewash IC50 ratio obtained by dividing the IC50 of the ethylketazocine in presence of the antagonist by the IC50 of the agonist alone in the same tissue preparation against opioid receptor kappa in guinea pig ileum. The class given is functional, tissue-based. The gist of the method:
as §2

Experiment [7] relates to Mus musculus. As to the kind of experiment: Compound was tested for antagonistic activity of opioid agonist induced antinociception by using DPDPE as agonist, administered icv in mice. The class given is functional. Summed up:
as §3

In experiment [8] the test system is Mus musculus. As to the kind of experiment: Compound was tested for antagonistic activity of opioid agonist induced antinociception by using U-50,488H as agonist, administered sc in mice. The class given is functional. The gist of the method:
as §3

The subject of experiment [9] is Mus musculus. Kind of experiment: Compound was tested for antagonistic activity of opioid agonist induced antinociception by using morphine as agonist, administered sc in mice. The class given is functional. The gist of the method: as §3
Experiment [10] concerns the target T1, Delta-type opioid receptor (Rattus norvegicus, UniProt P33533). As to the kind of experiment: Compound was evaluated for its effect towards [3H]DPDPE binding to Opioid receptor delta 1 at 0.25 nM concentration expressed as dissociation constant.
Experiment [11] concerns the target T1, Delta-type opioid receptor. As to the kind of experiment: Compound was evaluated for its effect towards [3H]DSLET binding to Opioid receptor delta 2 at 0.25 nM concentration.
The target in experiment [12] is Delta-type opioid receptor (Rattus norvegicus) (UniProt P33533). Kind of experiment: Compound was evaluated for its effect on the [3H]DSLET binding towards Opioid receptor delta 2 at 0.25 nM concentration; activity expressed as Bmax.
Experiment [13] concerns the target Mu-type opioid receptor (UniProt P35372). Kind of experiment: Post wash IC50 ratio obtained by dividing the IC50 of the morphine in presence of the antagonist by the IC50 of the agonist alone in the same tissue preparation against opioid receptor mu in guinea pig ileum. The class given is functional, tissue-based. Summed up:
as §2

The target in experiment [14] is Delta-type opioid receptor (Rattus norvegicus) (UniProt P33533). As to the kind of experiment: Compound was evaluated for its effect on the [3H]DSLET binding towards Opioid receptor delta 2 at 4 nM concentration; activity expressed as Bmax.
Experiment [15] has the same target. Kind of experiment: Compound was evaluated for its effect towards […] binding to Opioid receptor delta 1 at 0.25 nM concentration activity expressed as Bmax.

Chain of Kappa-type opioid receptor (P41145 whole entry): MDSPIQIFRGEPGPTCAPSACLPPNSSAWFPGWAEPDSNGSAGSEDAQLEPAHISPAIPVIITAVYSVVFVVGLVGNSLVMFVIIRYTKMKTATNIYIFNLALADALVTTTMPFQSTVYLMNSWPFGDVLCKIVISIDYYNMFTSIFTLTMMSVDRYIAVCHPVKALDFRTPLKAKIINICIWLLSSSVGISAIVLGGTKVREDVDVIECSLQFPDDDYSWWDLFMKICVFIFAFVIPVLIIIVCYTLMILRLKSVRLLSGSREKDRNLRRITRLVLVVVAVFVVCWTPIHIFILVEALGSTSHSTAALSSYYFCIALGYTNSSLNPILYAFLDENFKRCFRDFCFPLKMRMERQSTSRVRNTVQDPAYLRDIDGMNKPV
Chain of Mu-type opioid receptor (P35372 whole entry): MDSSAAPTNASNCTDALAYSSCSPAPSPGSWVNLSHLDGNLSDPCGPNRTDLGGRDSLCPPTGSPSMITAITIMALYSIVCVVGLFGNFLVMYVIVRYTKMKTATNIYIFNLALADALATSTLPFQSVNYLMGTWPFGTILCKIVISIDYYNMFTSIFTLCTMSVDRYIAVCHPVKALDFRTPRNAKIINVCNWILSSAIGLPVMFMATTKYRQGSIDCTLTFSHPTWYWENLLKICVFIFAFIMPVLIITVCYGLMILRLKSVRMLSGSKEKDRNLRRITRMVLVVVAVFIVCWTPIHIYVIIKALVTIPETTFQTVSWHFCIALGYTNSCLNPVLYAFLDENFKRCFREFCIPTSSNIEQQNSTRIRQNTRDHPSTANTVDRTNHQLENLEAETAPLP
Chain of Delta-type opioid receptor (Rattus norvegicus) (P33533 whole entry): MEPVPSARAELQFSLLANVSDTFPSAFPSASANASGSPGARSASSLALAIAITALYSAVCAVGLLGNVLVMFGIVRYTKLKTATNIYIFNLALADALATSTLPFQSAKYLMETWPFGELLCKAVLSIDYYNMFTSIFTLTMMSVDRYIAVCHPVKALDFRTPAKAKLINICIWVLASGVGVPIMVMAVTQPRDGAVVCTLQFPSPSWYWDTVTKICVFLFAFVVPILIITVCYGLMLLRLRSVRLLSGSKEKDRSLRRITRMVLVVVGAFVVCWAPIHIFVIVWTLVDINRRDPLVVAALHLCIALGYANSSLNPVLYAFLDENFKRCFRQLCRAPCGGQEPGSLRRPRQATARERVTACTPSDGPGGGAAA
T1 sequence (P33533 whole entry): as above

Turning to `Oc1ccc2c3c1OC1c4[nH]c5cccc(N=C=S)c5c4CC4(O)C(C2)N(CC2CC2)CCC314` (stereo unspecified), the inhibition – broadly, the change of the read-out against control, counted positive when it falls – at 1 µM in the experiment filed under Mus musculus [1] was 24.4%; in the experiment listed under Cavia porcellus, 1%. The Ratio in experiment [2] turned out to be 4.59; in experiment [3], 3.71; on Mu-type opioid receptor [4], 0.77; in [6], 0.51. Further, the ED50 ratio is given as 1.6 with Mus musculus [5], 2.6 with Mus musculus [7], 1.6 in the experiment on Mus musculus [8] and 1.2 in the experiment with Mus musculus [9].

As to `Oc1ccc2c3c1OC1c4[nH]c5c(N=C=S)cccc5c4CC4(O)C(C2)N(CC2CC2)CCC314` (stereo unspecified), the Kd – broadly, the free concentration of one partner at which half of the binding sites on the other are occupied at equilibrium, for simple one-to-one binding – in experiment [10] came out at 2.3 nM; in [11], 15.7 nM. The inhibition at 1 µM in the experiment filed under Mus musculus [1] is 31.8%; in the experiment listed under Cavia porcellus, 5.9%. The Ratio in [2] was determined as 7.99; in [3] it was 16.1; on Mu-type opioid receptor [4] it was 15; at Mu-type opioid receptor [13], 53; in experiment [6], 0.81. Besides, the ED50 ratio in the experiment on Mus musculus [5] stood at 3; in the experiment on Mus musculus [7] it was 3.7; with Mus musculus [8], 0.8; with Mus musculus [9], 2. The Bmax (fM (mg of protein)-1) in experiment [12] was 208; in [14], 361; in experiment [15] it was 5.6.

Take `Oc1ccc2c3c1OC1c4[nH]c5cc(N=C=S)ccc5c4CC4(O)C(C2)N(CC2CC2)CCC314` (stereo unspecified): the figures for the inhibition at 1 µM in the experiment filed under Mus musculus [1] and in the experiment listed under Cavia porcellus were 0% and 12.4%, respectively. Also, the Ratio in experiment [2] was 155; in experiment [3] it was 185; at Mu-type opioid receptor [4] it was 1.44; in experiment [6], 1.04. Besides, the ED50 ratio in the experiment on Mus musculus [5] came to 6.8; in the experiment with Mus musculus [7] it was 9.2; with Mus musculus [8], 0.9; in the experiment on Mus musculus [9], 1.4.

As for `Oc1ccc2c3c1OC1c4[nH]c5ccc(N=C=S)cc5c4CC4(O)C(C2)N(CC2CC2)CCC314` (stereo unspecified), the inhibition at 1 µM was 18.8% in the experiment listed under Mus musculus [1] and -2.4% in the experiment listed under Cavia porcellus. The Ratio in experiment [2] came to 6.68; in [3] it was 7.71; at Mu-type opioid receptor [4], 0.9; in [6], 0.93. Also, the ED50 ratio in the experiment with Mus musculus [5] amounted to 52.1; in the experiment with Mus musculus [7], 0.6; with Mus musculus [8] it was 3.2; in the experiment with Mus musculus [9] it was 1.3.

(Values after ChEMBL document CHEMBL1125341, “Delta opioid antagonist activity and binding studies of regioisomeric isothiocyanate derivatives of naltrindole: evidence for delta receptor subtypes” (J Med Chem, 1992).)
